# Test results as given in PubChem BioAssay.
# Values without a mark were called inactive. Results filed as inconclusive are left out. Activity calls are given as the source filed them.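 Rule for the calls, unless noted: active = inhibition over a set limit, the all-compound mean plus 3 SD, in both replicate runs; inconclusive = over that limit in just one replicate run; inactive = at or under that limit in both runs.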
# How the values were obtained:
# [1] = OD615 S. cerevisiae growth inhibition, permissive medium, pilot counter-assay, permissive growth control for S. cerevisiae lifespan shortening project (AID 705;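 active = growth inhibition above 25% in both replicates, a cutoff set 3 SD above the mean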); settings: OD615, 24 h, at 10 µM, hits give high values
# Outline: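 Material: engineered DeaD yeast; compound dosing: one dose 10 µM, DMSO 0.25% final; measure: yeast growth inhibition indicated by reduced 24 h OD615; detection: OD615 turbidity read; incubation: cells pre-grown 4 h, then 24 h compound exposure, 30 °C humidified; medium: permissive synthetic complete medium with raffinose and galactose carbon sources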
# [2] = Restrictive medium S. cerevisiae growth inhibition, OD615, pilot screen of yeast lifespan reduction project, restrictive growth control (AID 706;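 active = growth inhibition above a set limit, 3 SD over mean compound inhibition, in both replicates, cut at about 43% in these data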;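 note: modified DeaD lifespan yeast strain shifted to restrictive glucose medium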); settings: OD615, 48 h, at 10 µM, hits give high values
# Outline: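 material = engineered S. cerevisiae DeaD strain | medium = glucose-based CSMM-D restrictive medium | times = 4 h pre-incubation, 48 h exposure at 30 °C | technique = OD615 absorbance reading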
# [3] = viability gain of MRP-1-high H69AR cells under doxorubicin, pilot screen, MRP-1 activator project, CellTiter-Glo, duplicate (AID 807;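 active = viability increase at or above a cutoff of the median across tested compounds plus 3 SD, cut at about 8.5% in these data, passing the limit was not always enough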;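 note: compound pretreatment 18-22 h then 72 h combined with doxorubicin; 0% = doxorubicin alone and 100% = vehicle without doxorubicin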); settings: H69AR viability with doxorubicin, CellTiter-Glo luminescence; at 10 µM; hits give high values
# [4] = growth suppression of beta-catenin knockout HCT116, pilot screen, human colon tumor cells (AID 823;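 active = cell viability at or below a set limit in both duplicate runs, the limit being the all-compound median minus 4 SD, cut at about 23% in these data, passing the limit was not always enough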;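 note: 0% = wells killed by 20 µM Hyamine and 100% = untreated DMSO cell wells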); settings: CellTiter-Glo, 60 h, at 10 µM, hits give low values
# [5] = growth suppression of PTEN-deleted HCT116, pilot screen, cell-based, HCT116 clonal line, CellTiter-Glo (AID 824;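 active = viability at or below 27.92% in each of two runs, the all-compound median minus 4 SD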;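 note: 0% = 20 µM Hyamine control and 100% = vehicle cell control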); settings: 60 h, at 10 µM, hits give low values
# [6] = inhibitors of the yeast RAM network, pilot screen, dse1pr::URA3 reporter, 5-FOA selection (AID 869);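 note: 0% = DMSO wells with no growth and 100% = 10 µM 1-NA-PP1 with full growth; RAM network block rescues cells from 5-FOA so hits raise OD615 growth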; settings: S. cerevisiae dse1pr::URA3 5-FOA growth, OD615, 2 d; at 10 µM; hits give high values; strain carries analog-sensitive mutant Cbk1 kinase
# [7] = RAM signaling pathway blockade in yeast – S. cerevisiae, Pdr1DBD-CYC8 efflux-inhibited sensitized strain, primary screen (AID 1298;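 active = RAM network inhibition above 8.4% in each of two replicates, 3 SD over the compound average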;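 note: 0% = DMSO untreated cells without growth and 100% = 10 µM 1-NA-PP1 full growth; higher means more yeast growth rescued from 5-FOA killing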); settings: S. cerevisiae cbk1-as DSE1-URA3 strain, 5-FOA growth OD615, 2 d; at 50 µM; hits give high values
SMILES,growth inhibition [1] [%],growth inhibition [2] [%],viability increase [3] [%],viability [4],viability [5],inhibition [6] [%],RAM network inhibition [7] [%]
Cc1onc(-c2ccccc2Cl)c1C(=O)Nc1nnc(C(C)C)s1,1.52,4.5,-1.44,93.4%,95.7%,-0.23,4.37
NC(=O)C1CCN(CCCNC2CC(=O)N(Cc3ccc(N4CCCC4=O)cc3)C2=O)CC1 (configuration not stated),-14.8,-4.07,-0.01,98.7%,98.7%,1.15,5.68
COc1ccc(CNC(=O)c2ccc3c(c2)N(C)C(=O)CS3=O)cc1 (configuration not stated),-1,7.29,1.48,103%,97.3%,1.41,2.04
COc1ccccc1N1CCN(C(=O)CCCn2c(=O)[nH]c3ccsc3c2=O)CC1,3.76,7.54,-2.24,98.6%,97.2%,0.74,-0.42
Cn1c(NC(=O)C2CCCC2)cc(=O)n(C)c1=O,0.48,-4.17,-0.06,105%,95.4%,0.58,-1.4
O=C(CCCOc1ccc(Cl)cc1)N1CCCCC1,-13.2,-11.9,3.35,96.1%,96.8%,0.44,-0.78
N#Cc1nc(-c2ccc(F)cc2)oc1NCc1ccccc1,-11.9,2.85,0.89,105%,95.7%,1.36,1.07
Cc1nc2ccc(NC(=O)c3ccc(Cl)s3)cc2s1,-7.99,-7.74,-3.83,106%,97.1%,1.84,4.46
CC(=O)c1cccc(NC(=O)Nc2cc3sccc3n2C)c1,10.3,10.1,-3.17,98.2%,95.9%,0.69,5.08
CCCCn1c(=NC(=O)c2cccnc2)c(C(=O)OCC)cc2c(=O)n3ccccc3nc21,-19.8,-15,-4.72,84.2%,88.1%,0.685,7.68
CC(=O)Nc1ccc(S(=O)(=O)NCc2ccc3c(c2)cc(C)n3C)cc1,8.2,10.1,0.21,101%,99.2%,3.49,2.12
Brc1ccc(-c2noc(CCc3ccccc3)n2)o1,-9.63,2.66,1.58,102%,96.9%,3.12,0.73
CC1C(=O)CC(c2ccccc2)N(C)C1c1ccccc1 (configuration not stated),-16,-18,-4.71,82.8%,84.1%,2.57,8
COc1cccc(C2=N/C(=C\N(C)C)C(=O)O2)c1,1.7,11.6,-0.29,94.7%,102%,-0.855,2.96
CC1Cc2ccccc2N1C(=O)CCn1c(=O)sc2ccccc21 (configuration not stated),-4.26,-16.9,-1.79,93.3%,85.3%,1.17,3.45
O=C(Cn1cc2c(n1)CCCC2)NCCCN1CCN(C2CCCCC2)CC1,-3.58,9.3,-0.74,101%,93.1%,1.92,0.77
CC(=O)OC1c2c(ccc3ccc(=O)oc23)OC(C)(C)C1OC(=O)CC(C)C (configuration not stated),-18.4,-10,1.31,84.7%,80.8%,1.1,10
Cn1c(Cn2c(=O)sc3ccccc32)nnc1SCC(=O)N1CCCC1,-7.01,-4.62,0.61,97%,99.3%,1.95,6.71

SMILES,growth inhibition [1] [%],growth inhibition [2] [%],viability increase [3] [%],viability [4],viability [5],inhibition [6] [%],RAM network inhibition [7] [%]
COc1ccccc1NC1C=CS(=O)(=O)C1 (configuration not stated),-1.03,0.12,-2.42,99.5%,94.4%,0.335,4.65
Cc1cccc(N2CCN(c3nc4ccc(Cl)cc4n4cnnc34)CC2)c1C,-17.7,-14.7,-8.78,2.03% (active),1.75% (active),-0.44,-0.95
CCOC(=O)CSC(CC)C(=O)Nc1nnc(CC)s1 (configuration not stated),-15.4,-6,2.67,102%,96.6%,0.62,-0.27
Cc1cc2nc(SCCN3CCCC3)[nH]c2cc1C,7.63,-8.07,-4.4,83.1%,89.1%,3.22,-0.81
Nc1c(C(=O)Nc2ccc(Cl)cc2)oc2ccccc12,-21,-20.9,-4.54,75.3%,72.9%,2.38,2.51
COc1ccc(-c2cc(C(F)(F)F)n3nc(C)cc3n2)cc1,-16.1,-2.2,0.18,96.2%,87%,2,-0.06
CC(C)=C(NC(=O)c1ccccc1)C(=O)NCCCC(=O)O,-7.54,-18.8,-0.03,100%,103%,1.5,2.34
COc1ccc(CNC(=O)CS(=O)Cc2nc(-c3ccc(C)cc3)oc2C)cc1 (configuration not stated),-5.34,0.735,-2.44,86.9%,93.4%,1.39,5.95
CC(C)C(NC(=O)CN1C(=O)c2ccccc2S1(=O)=O)C(C)C,-10,-13,-2.05,98.8%,94.3%,1.4,-1.56
C=CCn1c(SCCOC)nc2c1c(=O)[nH]c(=O)n2C,2.12,0.43,-2.47,99%,95%,0.665,-0.26
CCCCN1C(=O)c2ccc(C(=O)Nc3c(N)n(CCCC)c(=O)n(C)c3=O)cc2C1=O,-9.82,-6.89,-0.93,103%,88.2%,0.865,7.06
Cc1ccc(C(=O)Nc2ccccc2NC(=O)c2ccc(C)o2)o1,-1.73,8.06,-3.39,93.2%,91.6%,1.41,3.58
Cc1noc(C)c1S(=O)(=O)N(CC(=O)N1CCCC1)c1ccc(C(C)C)cc1,-1.45,-1.11,-5.13,83.6%,83%,0.4,4.43
CCOC(=O)N(C)OC(=O)Nc1ccc(Cl)c(Cl)c1,-17.1,-20.5,-0.16,95.6%,90.8%,0.52,5.93
CCC(C)C1C(C#N)=C(N)OC2=C1C(=O)CC(C)(C)C2 (configuration not stated),-10.1,-15.1,-3.48,103%,86.5%,1.31,6.21
CC(=O)Nc1ccc(S(=O)(=O)N2CCN(c3cc(C)ccc3C)CC2)cc1,-14.3,-36,-0.32,85.7%,79.3%,3.58,0.1
COc1ccccc1NC(=O)N1CCN(c2ccc3nncn3n2)CC1,-3.47,0.79,0.48,106%,103%,-0.315,0.69
Cc1ccc(-n2nnc3c(=O)n(CC(=O)OCc4ccccc4)cnc32)cc1,-3.74,-5.4,-2.06,92.6%,91.1%,2.02,6.18
